# A selection: hits, their analogues and other compounds. The true share with any hit is near 0.63%.
# GSK3 alpha inh = human GSK-3 alpha kinase inhibition; ADP-Glo luminescence, 60 min; inhibition, % at 10 µM; 0.1% of 320,000 active; AID 2650;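 active means more than half of replicates show inhibition above 20%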;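 further: GST-tagged GSK-3 alpha with peptide substrate and 25 µM ATP; 0% = DMSO neutral wells and 100% = GW8510 positive control wells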
# Target sequence (P49840 whole entry, looked up): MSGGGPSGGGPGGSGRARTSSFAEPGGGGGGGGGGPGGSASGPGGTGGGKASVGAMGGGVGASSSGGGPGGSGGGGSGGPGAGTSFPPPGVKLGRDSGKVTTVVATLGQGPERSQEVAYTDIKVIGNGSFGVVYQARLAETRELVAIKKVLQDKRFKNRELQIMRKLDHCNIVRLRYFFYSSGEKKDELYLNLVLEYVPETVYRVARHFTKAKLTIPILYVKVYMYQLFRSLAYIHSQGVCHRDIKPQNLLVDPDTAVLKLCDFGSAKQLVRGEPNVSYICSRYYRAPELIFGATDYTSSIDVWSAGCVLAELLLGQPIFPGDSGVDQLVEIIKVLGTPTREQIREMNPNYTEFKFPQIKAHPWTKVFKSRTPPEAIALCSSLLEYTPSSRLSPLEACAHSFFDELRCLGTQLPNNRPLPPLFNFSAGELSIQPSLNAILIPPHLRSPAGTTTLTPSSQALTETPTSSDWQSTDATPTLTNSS
# MT1-MMP act inh = MT1-MMP (human) activation inhibition. GFP/RFP ratio change, % at 20 µM. P50281. 0.061% of 360,000 active. AID 651647. HT1080 RFP-PRO-GFP cells, GFP/RFP ratio fluorescence, overnight; percent of plate control window, DMSO zero;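 active means GFP/RFP ratio change of at least 30% with cell ATP level not reduced by more than half and red fluorescence within 50% of control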
#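 Test system: HT1080 RFP-PRO-GFP cells; Benchmarks: DMSO and RFP-L50D-GFP cell wells; Timing: cells overnight before dosing, compound overnight, 37 °C, 5% CO2; Compound: one 20 µM compound dose with 1% DMSO; Read-out: GFP/RFP fluorescence ratio.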
# Pemphigus Ab inh = inhibitors of pemphigus antibody binding to human desmoglein-3; AID 588358; 0.48% of 310,000 active; binding (percent of control), % at 10 µM; DSG3-coupled beads, scFv-anti-DSG3-GFP binding, flow cytometry; hits give low values;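 active means binding more than 3 SD below its plate's average and above zero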;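 further: hits lower antibody fragment binding to DSG3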
# GSK3beta inhib = inhibitors of human GSK3beta kinase | activity score (negative = inhibition), % at 10 µM | GST-GSK3beta kinase, ADP-Glo luminescence, 60 min; hits give low values | 0.038% of 300,000 active | P49841;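 active means more than half of replicate wells score below -50%, meaning over 50% inhibition versus plate controls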;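 further: 0% = median DMSO wells and -100% = median GW8510 positive control wells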
#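 Assay system: GST-fused GSK3beta enzyme, cell-free / Medium: Tris pH 7.5 buffer with MgCl2, DTT, BSA, heparin / Also added: peptide substrate plus 25 µM ATP (final) / Compound: 10 µM single point / Timing: kinase reaction with compound 60 min at room temperature / Detection: ADP-Glo luminescence / Benchmarks: DMSO neutral wells and GW8510 at 20 µM as positive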
# STK33 inh = inhibitors of human STK33 kinase. Q9BYT3. purified STK33, MBP phosphorylation, ADP-Glo luminescence. inhibition, % at 10 µM. 0.073% of 320,000 active;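 active means inhibition at or above 25%, using the most active replicate where run in duplicate; inactive means inhibition below 25%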
# The depositor's hits bear a star; x = no result given.
SMILES,GSK3 alpha inh,MT1-MMP act inh,Pemphigus Ab inh,GSK3beta inhib,STK33 inh
CCCN1C=CC(=C2C(=O)c3ccccc3C2=O)C=C1,10,9,94,0,31*
Nc1ccc2nc(-c3cccc(-c4nc5ccc(N)cc5[nH]4)c3)[nH]c2c1,-5,5,73*,-3,0
CSCCC(NC(=O)c1ccc([N+](=O)[O-])cc1Cl)C(=O)OCC(=O)C12CC3CC(CC(C3)C1)C2 (stereo unspecified),1,4,88,1,-2
O=C(Cn1ncc2c([nH]c3ccccc32)c1=O)N1CCCCC1,-1,1,106,1,0
CCC(CC)C1=NN2C(=N)/C(=C\c3cc(C)n(-c4cccc(C)c4)c3C)C(=O)N=C2S1,-2,-14,72*,0,-2
COc1ccc(NC(=O)COC(=O)CCc2nc3ccccc3c(=O)[nH]2)c(OC)c1,-1,5,102,x,-1
COc1ccc(C(=O)c2sc(Nc3ccccc3)nc2N)cc1,28,-10,92,-1,2
Cc1cccc(C)c1OCc1nnc(SCC(=O)Nc2nccs2)n1-c1ccccc1,-2,0,34*,2,0
O=C(Cn1c(=O)c2cccn2c2ccccc21)Nc1ccc(F)cc1F,-1,5,114,-2,-1
CCSc1nnc(Nc2ccc(C)cc2)s1,2,3,99,0,0
O=C(NCCNc1ccc([N+](=O)[O-])cc1)c1ccc(Cl)cc1,-2,1,100,-2,-2
CS(=O)(=O)N1CCN(c2ccccc2NC(=O)c2ccc(Br)o2)CC1,53*,-3,121,2,23
CCOC(=O)c1ccccc1N/C=C/C(=O)c1ccccc1,0,-12,36*,3,0
CC(OC(=O)c1ccc(S(C)(=O)=O)c([N+](=O)[O-])c1)C(=O)NC1C2CC3CC(C2)CC1C3 (stereo unspecified),x,2,x,x,x
CNC(=O)CSc1nc2cc(S(=O)(=O)Nc3ccc(OC)cc3)ccc2o1,-1,0,-4.7*,2,-2
N#Cc1cccc(-c2nnc(SCc3ccccc3C#N)o2)c1,4,-2,100,-6,1
CCOC(=O)N1CCN(C(=O)C[C@@H]2C[C@@]3(C(=O)OC)CCCCC=C3N(Cc3cccc4ccccc34)C2=O)CC1,x,7,x,x,x
CCN(CC)c1ccc(Nc2nc(N3CCOCC3)c3ccccc3n2)cc1,1,2,101,0,28*
C[C@@H]1CN([C@@H](C)CO)S(=O)(=O)c2ccc(Br)cc2O[C@@H]1CN(C)C(=O)C1CC1,x,4,84*,x,x
CCCCNC(=O)C[C@@H]1C[C@@]2(C(=O)OCC)CCC=C2N(Cc2ccc(Cl)cc2Cl)C1=O,x,-5,x,x,x
CN(C)c1nc(N)ncc1-c1ccc(Oc2ccccc2)cc1,-2,3,79*,0,0
COc1cc2c(cc1NC(=S)NC(=O)/C=C/c1ccc(OC)c(OC)c1)oc1ccccc12,x,6,68*,x,x
NS(=O)(=O)c1ccc(NC(=O)CCc2ccccc2)cc1,0,-1,107*,4,-2
COc1ccc2cc3c(N)nn(C(=O)c4ccc(F)cc4)c3nc2c1,2,-8,62*,1,-1
CCC(=O)c1c[nH]c(C(=O)NCCCN2CCOCC2)c1,-2,3,95,0,-3
SMILES,GSK3 alpha inh,MT1-MMP act inh,Pemphigus Ab inh,GSK3beta inhib,STK33 inh
Cc1nc(NS(=O)(=O)c2ccccc2)sc1NC(=O)Nc1ccccc1,-3,12,28*,3,-1
CSCCC(NC(=O)C12CC3CC(CC(C3)C1)C2)C(=O)OCC(=O)c1ccc(C)cc1 (stereo unspecified),-3,-3,53*,-21,0
CCOC(=O)Nc1sc(NS(=O)(=O)c2ccccc2)nc1C,-3,5,99,0,-1
Cc1ccc(S(=O)(=O)N2C[C@H]3C(=O)C[C@@H](c4ccccc4)N(S(C)(=O)=O)[C@H]3C[C@H]2c2ccccc2)cc1,x,1,x,x,x
COC(=O)c1cc(NC(=O)COC(=O)CCc2nc3ccccc3c(=O)[nH]2)cc(C(=O)OC)c1,0,1,65*,x,-1
COc1cc(OC)cc(C(=O)NCc2ccc3c(c2)cc(C)n3C)c1,-1,26,92,0,-3
O=C(O)Cc1ccc(O)c(F)c1,-2,4,68*,-2,-2
Nc1nc2ccc(Cl)cc2cc1C(=O)NCCc1c[nH]c2ccccc12,x,5,x,x,x
CCC(CC)C(=O)Nc1nnc(S(=O)(=O)N2c3ccccc3CC2C)s1 (stereo unspecified),1,-2,-14*,-2,-1
CCn1c(O)c(C=Nc2ccccc2)sc1=S,-2,x,x,-1,0
Nc1nnn(CC(=O)N/N=C/c2ccc(Cl)cc2Cl)n1,-2,7,x,-2,-1
O=C(Cc1cccs1)Nc1ccc(NC(=O)c2ccco2)cc1,-2,3,-21*,1,-1
CC(C)(C)NC(=O)C(c1ccncc1)n1c(-c2ccc(C(F)(F)F)cc2)nc2ccccc21 (stereo unspecified),x,1,x,x,x
CCCC(C(=O)NC1CCCC1)N(C(=O)Cn1nnc(-c2ccc(C)o2)n1)C1CCCC1 (stereo unspecified),3,-9,90*,-2,-3
O=C1c2ccc(Oc3ccc4c(c3)C(=O)N(CCCO)C4=O)cc2C(=O)N1CCCO,4,0,x,2,-3
Fc1cccc(Cl)c1CSc1nnc(-c2ccncc2)o1,57*,3,101,-34,2
Cc1[nH]n(-c2ccccc2)c(=O)c1N=Nc1cccc(S(=O)(=O)N2CCOCC2)c1,6,6,64*,0,1
O=C(/C=C/c1cccc(F)c1)N1CCc2ccccc21,-4,-3,18*,3,0
CCOC(=O)c1cnc2ccc(OC)cc2c1Nc1ccc(N2CCN(C)CC2)cc1,84*,-2,95,-59*,0
N=C1C(c2nc3ccccc3s2)=C(O)CN1NC(=O)c1ccco1,-2,16,76*,2,-1
COC(=O)c1ccc(NC(=O)c2cc(-c3ccccn3)nc3ccccc23)cc1,0,-5,4.9*,1,1
COc1ccc(CN2C(=O)C(CC(=O)NC3CCCC3)CC(C(=O)N3CCOCC3)=C2C)cc1 (stereo unspecified),x,1,x,x,x
Cc1nn(Cc2ccc(F)cc2)c2sc(C(=O)Nc3ccccc3N3CCOCC3)cc12,-4,0,86*,1,-1
CCN(CC)c1ccc(/C=C2\C(=O)c3ccc(C(=O)O)cc3C2=O)cc1,23,-27,181,x,61*

# High-throughput results from PubChem.
